ChEMBL document CHEMBL1828606, “Anticancer and radio-sensitizing evaluation of some new thiazolopyrane and thiazolopyranopyrimidine derivatives bearing a sulfonamide moiety” (Eur J Med Chem, 2011)

Tests used:
MCF7 [1] = experiment: Anticancer activity against human MCF7 cells assessed as viable cells at 100 uM after 48 hrs by SRB assay relative to control; type: functional
Outline: (§1)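 MCF7 human breast tumor cells seeded at 10⁴ cells/well and left 24 h to attach. Compounds dissolved in DMSO, added in replicate wells per concentration, 48 h at 37 °C under 5% CO₂. Cells fixed and stained 30 min with 0.4% (wt/vol) SRB in 1% acetic acid. Washed four times with 1% acetic acid, dye recovered in Tris-EDTA, read on an ELISA reader.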

MCF7 [2] = experiment: Anticancer activity against human MCF7 cells assessed as viable cells at 25 uM after 48 hrs by SRB assay relative to control; type: functional; outline: as §1
MCF7 [3] = experiment: Anticancer activity against 8 Gy gamma-irradiated human MCF7 cells assessed as viable cells after 48 hrs by SRB assay; type: functional, cell-based; conditions: MCF7, light or radiation study; outline: as §1
MCF7 [4] = experiment: Anticancer activity against human MCF7 cells assessed as viable cells after 48 hrs by SRB assay; type: functional, cell-based; conditions: MCF7, 48 h; outline: as §1
MCF7 [5] = experiment: Anticancer activity against 8 Gy gamma-irradiated human MCF7 cells assessed as viable cells after 48 hrs at 100 uM by SRB assay relative to control; type: functional; outline: as §1
MCF7 [6] = experiment: Anticancer activity against 8 Gy gamma-irradiated human MCF7 cells assessed as viable cells after 48 hrs at 10 uM by SRB assay relative to control; type: functional; outline: as §1
MCF7 [7] = experiment: Anticancer activity against 8 Gy gamma-irradiated human MCF7 cells assessed as viable cells after 48 hrs at 25 uM by SRB assay relative to control; type: functional; outline: as §1
MCF7 [8] = experiment: Anticancer activity against 8 Gy gamma-irradiated human MCF7 cells assessed as viable cells after 48 hrs at 50 uM by SRB assay relative to control; type: functional; outline: as §1
MCF7 [9] = experiment: Anticancer activity against human MCF7 cells assessed as viable cells at 50 uM after 48 hrs by SRB assay relative to control; type: functional; outline: as §1
MCF7 [10] = experiment: Anticancer activity against human MCF7 cells assessed as viable cells at 10 uM after 48 hrs by SRB assay relative to control; type: functional; outline: as §1

Row | SMILES | fold change (FC) (MCF7 [1]) | fold change (FC) (MCF7 [2]) | IC50 (MCF7 [3]) [µM] | IC50 (MCF7 [4]) [µM] | fold change (FC) (MCF7 [5]) | fold change (FC) (MCF7 [6]) | fold change (FC) (MCF7 [7]) | fold change (FC) (MCF7 [8]) | fold change (FC) (MCF7 [9]) | fold change (FC) (MCF7 [10])
1 | N#CC1=C(N)Oc2nc(Nc3ccc(S(N)(=O)=O)cc3)sc2C1c1ccc(Cl)cc1 (stereo not given) | 0.214 | 0.36 | 26.2 | 39.4 | 0.097 | 0.706 | 0.203 | 0.062 | 0.168 | 0.848
2 | NS(=O)(=O)c1ccc(Nc2nc3c(s2)C(c2ccc(Cl)cc2)c2c(nc[nH]c2=O)O3)cc1 (stereo not given) | 0.175 | 0.515 | 28.4 | 41.6 | 0.04 | 0.65 | 0.371 | 0.06 | 0.204 | 0.794
3 | CC(=O)NC1=C(C#N)C(c2ccc(Cl)cc2)c2sc(Nc3ccc(S(N)(=O)=O)cc3)nc2O1 (stereo not given) | 0.252 | 0.447 | – | 41.9 | – | – | – | – | 0.183 | 0.801
4 | CC(=O)N(C(C)=O)C1=C(C#N)C(c2ccc(Cl)cc2)c2sc(Nc3ccc(S(N)(=O)=O)cc3)nc2O1 (stereo not given) | 0.617 | 0.511 | – | 74.3 | – | – | – | – | 0.234 | 0.913
5 | NC(=O)C1=C(N)Oc2nc(Nc3ccc(S(N)(=O)=O)cc3)sc2C1c1ccc(Cl)cc1 (stereo not given) | 0.21 | 0.499 | – | 41.8 | – | – | – | – | 0.169 | 0.815
6 | Nc1ncnc2c1C(c1ccc(Cl)cc1)c1sc(Nc3ccc(S(N)(=O)=O)cc3)nc1O2 (stereo not given) | 0.207 | 0.454 | 23.7 | 35.8 | 0.086 | 0.504 | 0.341 | 0.064 | 0.186 | 0.62
7 | N#CC1=C(/N=C/c2ccccc2)Oc2nc(Nc3ccc(S(N)(=O)=O)cc3)sc2C1c1ccc(Cl)cc1 (stereo not given) | 0.324 | 0.206 | – | 45.2 | – | – | – | – | 0.295 | 0.93
8 | N#CC1=C(/N=C/c2ccc(Cl)cc2)Oc2nc(Nc3ccc(S(N)(=O)=O)cc3)sc2C1c1ccc(Cl)cc1 (stereo not given) | 0.304 | 0.24 | 17 | 34.6 | 0.182 | 0.462 | 0.124 | 0.143 | 0.257 | 0.634
9 | N#CC1=C(NS(=O)(=O)c2ccccc2)Oc2nc(Nc3ccc(S(N)(=O)=O)cc3)sc2C1c1ccc(Cl)cc1 (stereo not given) | 0.361 | 0.492 | – | 47.5 | – | – | – | – | 0.239 | 0.697
10 | Cc1ccc(S(=O)(=O)NC2=C(C#N)C(c3ccc(Cl)cc3)c3sc(Nc4ccc(S(N)(=O)=O)cc4)nc3O2)cc1 (stereo not given) | 0.6 | 0.52 | – | 71.7 | – | – | – | – | 0.2 | 0.92
11 | Nc1nc(=O)[nH]c2c1C(c1ccc(Cl)cc1)c1sc(Nc3ccc(S(N)(=O)=O)cc3)nc1O2 (stereo not given) | 0.654 | 0.56 | – | 84.1 | – | – | – | – | 0.265 | 0.9
12 | Nc1nc(=S)[nH]c2c1C(c1ccc(Cl)cc1)c1sc(Nc3ccc(S(N)(=O)=O)cc3)nc1O2 (stereo not given) | 0.325 | 0.639 | – | 52.8 | – | – | – | – | 0.241 | 0.814
13 | N#CC1=C(NC(N)=O)Oc2nc(Nc3ccc(S(N)(=O)=O)cc3)sc2C1c1ccc(Cl)cc1 (stereo not given) | 0.228 | 0.717 | – | 49.8 | – | – | – | – | 0.309 | 0.701
14 | N#CC1=C(NC(=O)CCl)Oc2nc(Nc3ccc(S(N)(=O)=O)cc3)sc2C1c1ccc(Cl)cc1 (stereo not given) | 0.252 | 0.531 | – | 43.8 | – | – | – | – | 0.25 | 0.702
